ChEMBL document CHEMBL1149837, “Isothiocyanate sesquiterpenes from a sponge of the genus axinyssa” (2008)
Calls of active or inactive are those of the source. No cut-off for these calls is given here.

Key:
MDA-MB-231 [1] = assay: Cytotoxicity against human MDA-MB-231 cells at 10ug/ml by SRB assay; type: functional, cell-based
Summary of the method: (§1)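 SRB colorimetric assay of cell growth and viability, adapted from a published method, in human tumour lines MDA-MB-231 (breast adenocarcinoma), A-549 (lung adenocarcinoma) and HT-29 (colon adenocarcinoma). The highest concentration tested was 10 µg/mL. Read-outs were GI50 and TGI, both in µM.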

A549 [2] = assay: Cytotoxicity against human A549 cells at 10ug/ml by SRB assay; type: functional, cell-based; summary of the method: as §1
HT-29 [3] = assay: Cytotoxicity against human HT29 cells at 10ug/ml by SRB assay; type: functional, cell-based; summary of the method: as §1
MDA-MB-231 [4] = assay: Cytotoxicity against human MDA-MB-231 cells by SRB assay; type: functional; summary of the method: as §1
A549 [5] = assay: Cytotoxicity against human A549 cells by SRB assay; type: functional; summary of the method: as §1
HT-29 [6] = assay: Cytotoxicity against human HT29 cells by SRB assay; type: functional; summary of the method: as §1

Q: Which Activity (MDA-MB-231 [1]) does the source give for CC(C)[C@@H]1CC[C@](C)(N=C=S)[C@]2(O)CC[C@@](C)(O)C=C12 here?
A: inactive

Q: And the Activity (A549 [2])?
A: inactive

Q: And the Activity (HT-29 [3])?
A: inactive

Q: For CC(C)[C@@]1(OO)CC[C@](C)(N=C=S)[C@@H]2CC[C@@](C)(O)C=C21, which Activity (MDA-MB-231 [1]) is on record?
A: inactive

Q: And the Activity (A549 [2])?
A: inactive

Q: What about the Activity (HT-29 [3]) of the same compound?
A: inactive

Q: Which results are given for CC(C)[C@@H]1CC[C@](C)(N=C=S)[C@@H]2CC[C@@](C)(O)C=C12 [AXINISOTHIOCYANATE J]?
A: GI50 (MDA-MB-231 [4]): 10.4 µM; TGI (MDA-MB-231 [4]): 14.3 µM; GI50 (A549 [5]): 11.8 µM; TGI (A549 [5]): 19 µM; GI50 (HT-29 [6]): 11.8 µM; TGI (HT-29 [6]): 14 µM

Q: CC1=C[C@@H]2[C@@H](C(C)C)CC[C@@](C)(N=C=S)[C@@H]2CC1=O [AXINISOTHIOCYANATE L] was tested. Which GI50 (A549 [5]) did it give?
A: 31.4 µM

Q: What about the GI50 (HT-29 [6]) of the same compound?
A: 31.4 µM
